Compound activity deposited in PubChem BioAssay by Broad Institute.
SR-BI HDL uptake – inhibitors of mouse SR-BI mediated HDL lipid uptake. Q61009. ldlA[mSR-BI] CHO cells, DiI-HDL uptake fluorescence, 3 h. inhibition, % at 12.5 µM. 320,000 compounds, 0.96% hits;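 active = mean replicate inhibition of at least 70% and a set share of replicates each scoring 70 or more; inconclusive = meets just one of the two criteria; inactive = fails both criteria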;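 also: 0% = median of neutral control wells and 100% = median of positive control wells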
Target sequence (Q61009 whole entry, looked up): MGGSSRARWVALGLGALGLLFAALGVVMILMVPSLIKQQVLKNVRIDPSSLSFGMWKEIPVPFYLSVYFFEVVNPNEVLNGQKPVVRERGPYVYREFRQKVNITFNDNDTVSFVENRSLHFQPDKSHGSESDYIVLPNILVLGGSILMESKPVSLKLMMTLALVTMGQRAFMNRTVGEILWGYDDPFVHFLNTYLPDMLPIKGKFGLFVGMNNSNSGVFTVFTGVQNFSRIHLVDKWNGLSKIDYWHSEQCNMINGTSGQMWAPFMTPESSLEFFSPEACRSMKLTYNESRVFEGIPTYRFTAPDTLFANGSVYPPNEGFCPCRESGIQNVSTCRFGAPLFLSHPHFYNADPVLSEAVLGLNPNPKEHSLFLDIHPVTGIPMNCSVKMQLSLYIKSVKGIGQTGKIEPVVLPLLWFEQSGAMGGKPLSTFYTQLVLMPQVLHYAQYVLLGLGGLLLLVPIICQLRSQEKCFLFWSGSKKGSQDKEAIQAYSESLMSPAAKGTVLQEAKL
SR-BI DiI-HDL act – enhances SR-BI lipid uptake from DiI-HDL | CHO ldlA[mSR-BI] cells, DiI-HDL uptake fluorescence, 3 h; 100 = double the neutral-control signal | AID 504775 | 320,000 compounds, 0.096% hits | activation, % at 12.5 µM;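 active = mean replicate activation of at least 60% and every replicate at or above 60%; inconclusive = mean or all-replicate condition met, but not both; inactive = mean below 60% and not all replicates reaching 60%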;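 also: 0% = median plate neutral-control signal and 100% = twice that signal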
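Assay system: LDL receptor-deficient CHO ldlA cells overexpressing murine SR-BI / Medium: BSA-supplemented, HEPES-buffered Ham's F12, pH 7.4 / Probe or stimulus: DiI-labelled HDL at 10 µg/mL final / Timing: compound with DiI-HDL co-incubation, 3 h at 37 °C / Technique: bottom-read cell fluorescence after medium removal, ex 550/em 595 nm / Measure: HDL uptake via cellular fluorescence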
Vif inh – HIV Vif inhibition; HEK293T cells, Vif self-association by quenched fluorescence, imaging, 24 h; inhibition, % at 7.49 µM; 340,000 compounds, 0.35% hits; AID 602346; in the data active = inhibition above about 50%, passing the limit was not always enough; inconclusive = no clear call, values can overlap the other calls; inactive = below about 31%
Statin myotox sup – suppressors of simvastatin-induced myotoxicity in C2C12 myotubes. 330,000 compounds, 0.78% hits. rescue of ATP level, % at 7.49 µM. ATP luminescence, 48 h; scaled: DMSO 0, geranylgeraniol control 100. AID 602340;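 active = mean ATP rescue above about 67%, or every replicate alone reaching that limit, limit read from the data, passing the limit was not always enough; inconclusive = no clear call, values can overlap the other calls; inactive = mean under the limit and some replicate under it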;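 also: myotubes were challenged with 10 µM simvastatin during compound exposure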
Numbers without * were called inactive; ? = inconclusive; / = no result given; + = active, no number. Hits are enriched below; roughly 1.7% of the tested compounds scored in any of these assays.

SMILES	SR-BI HDL uptake	SR-BI DiI-HDL act	Vif inh	Statin myotox sup
O=C1c2cccc3c(N4CCCCC4)ccc(c23)C(=O)N1c1ccc(O)cc1	1.3	-1.3	112.5*	/
Cc1nnc2ccc(-c3ccc(NS(=O)(=O)c4ccccc4)cc3)nn12	-2.1	2.1	2.2	-11.4
COc1ccc(-c2cc(C(F)(F)F)nc(SCCC(=O)Nc3cc(C)on3)n2)cc1	-11.2	11.2	20.3	/
C=C(C)C1CC=C(C)/C(=N/NC(=O)c2ccc(NC(=O)CCC)cc2)C1 (configuration not stated)	35.2	-35.2	2.1	4.4
O=C(NNC(=O)c1ccccc1O)c1ccc(Cl)c(S(=O)(=O)N2CCc3ccccc32)c1	117.5*	-117.4	/	-15.9
O=[N+]([O-])c1ccccc1N/N=C/c1cccc(O)c1O	/	/	-2.3	7.7
CCOc1ccc(N=C2NC(=O)S/C2=C\c2ccc(N(C)C)cc2)cc1	37.0	-37.0	148.2*	0.1
CO[C@H]1CN(C)C(=O)c2ccc(NC(=O)C3CCC3)cc2OC[C@H](C)N(Cc2ccncc2)C[C@@H]1C	/	/	/	-2.8
CC1=CC(=C(C#N)c2nc3ccccc3s2)C=C(C)N1Cc1ccco1	109.2*	-109.3	?	-38.8
Cc1ccc(NC(=O)Cn2c(O)c(N=NC(N)=S)c3ccccc32)cc1	20.0	-20.0	66.0*	-1.2
CCOc1ccc(NC(=O)CN(C)C(=O)c2cc(S(=O)(=O)N3CCCCC3)ccc2Cl)cc1OCC	17.9	-17.9	92.3*	-2.5
C=CCn1c(-c2ccccc2)c[nH]c1=S	-15.1	15.1	8.5	-12.7
CC(=O)Nc1ccc(NC(=O)[C@@H]2CCCC[C@@H]2C(=O)O)cc1	-14.4	14.4	83.4*	-6.5
Cc1ccc(S(=O)(=O)Nc2ccc3c(c2)C(=O)N([C@H](C)CO)C[C@H](C)[C@@H](CN(C)C(=O)c2ccncc2)OCCCC[C@H](C)O3)cc1	/	/	/	5.0
CCc1c(C(=O)Nc2cc(C)cc(C)c2)[nH]c(C)c1C(C)=O	76.6*	-76.6	-3.5	/
CCC(=O)N(C)C[C@H]1Oc2ncc(/C=C/c3ccccc3)cc2C(=O)N([C@@H](C)CO)C[C@@H]1C	/	/	/	10.8
CC(NC(=O)CSc1nc2c(c(C(F)(F)F)n1)CCc1ccccc1-2)c1ccccc1 (configuration not stated)	-28.6	28.6	63.0*	0.3
Cc1noc(C)c1S(=O)(=O)Nc1ccc2c(c1)CC(=O)N([C@@H](C)CO)C[C@@H](C)[C@@H](CN(C)Cc1ccc(C(=O)O)cc1)O2	/	/	/	54.2
CC(OC(=O)c1ccccc1C(=O)O)c1ccccc1 (configuration not stated)	-7.7	7.7	52.5*	3.1
COc1ccccc1/C=C(\NC(=O)c1ccc(OC)c(OC)c1)C(=O)Nc1ccc([N+](=O)[O-])cc1	59.5	-59.5	6.1	/
COc1ccccc1C(=O)Nc1cc(Cl)ccc1-n1cncn1	29.4	-29.4	/	/
Cc1cc(OCC(=O)Nc2ccc(N3CCCC3)cc2)cc(C)c1Cl	87.4*	-87.4	-20.0	9.2
CC(=O)N1CCc2cc(S(=O)(=O)NCCCN3CCN(Cc4ccccc4)CC3)ccc21	-7.2	7.2	/	-2.8
Cc1cc(/C=N/NC(=O)c2cccc(F)c2)c(C)n1-c1ccccc1	73.0*	-73.0	/	/
C[C@@H]1CN([C@H](C)CO)S(=O)(=O)c2ccc(C3=CCCC3)cc2O[C@H]1CN(C)Cc1cccnc1	/	/	/	-194.0
SMILES	SR-BI HDL uptake	SR-BI DiI-HDL act	Vif inh	Statin myotox sup
Cc1onc(-c2ccc3c(c2)OCO3)c1-c1ccc2[nH]ccc2c1	41.3	-41.3	-2.9	-13.7
CN(C)c1ccc(/C=C/c2nc3ccccc3s2)cc1	8.0	-8.0	4.4	-10.7
Cc1nc(NC(=O)CC(C)C)sc1-c1csc(Nc2ccc(Cl)cc2Cl)n1	59.4	-59.4	0.4	3.5
Cc1cc(=O)n2[nH]c(=O)c(N=Nc3ccccc3)c2[nH]1	-2.3	2.3	3.6	8.5
C[C@H](NC(=O)C[C@H]1CC[C@H]2[C@@H](COC[C@H](O)CN2C(=O)Nc2ccccc2)O1)c1ccccc1	/	/	/	0.4
C/C(=N\NC(=O)c1ccc(CN2CCc3ccccc3C2)cc1)c1ccccc1O	108.7*	-108.7	2.4	/
O=C(O)c1cc(-c2ccc(/C=N/NC(=S)Nc3ccccc3)o2)ccc1Cl	12.9	-12.9	2.9	/
Cc1ccc(C(=O)c2c3ccccc3[n+]([O-])n2CCC(=O)O)cc1	-9.7	9.7	3.8	79.6*
CC(=O)c1cccc(-c2ccnc3c2CC(C(=O)NCc2ccco2)O3)c1 (configuration not stated)	/	/	54.2*	-63.7
